Drawing on ChEMBL document CHEMBL2169798, “Discovery of a Plasmodium falciparum glucose-6-phosphate dehydrogenase 6-phosphogluconolactonase inhibitor (R,Z)-N-((1-ethylpyrrolidin-2-yl)methyl)-2-(2-fluorobenzylidene)-3-oxo-3,4-dihydro-2H-benzo[b][1,4]thiazine-6-carboxamide (ML276) that reduces parasite growth in vitro” (J Med Chem, 2012), this text covers IC50 for 26 compounds.

The target of test [1] is Glucose-6-phosphate 1-dehydrogenase (Homo sapiens, UniProt P11413). The test is described as follows: Inhibition of human glucose-6-phosphate dehydrogenase after 90 mins by resazurin/diaphorasecoupled assay. Put shortly:
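Dose response with a top final concentration of […] and 0.8% final DMSO, in 50 mM Tris pH 7.5, 0.005% Tween 20 and 1 mg/mL BSA. The enzyme solution held 0.05 μg/mL hG6PD. The substrate solution held 0.64 mM G6P, 12 μM NADP+, 6.6 mM MgCl2, 2 U/mL diaphorase and 0.28 mM resazurin.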

Test [2] deals with T1, Glucose-6-phosphate 1-dehydrogenase (Plasmodium falciparum, UniProt Q25856).
T1 sequence (Q25856 whole entry): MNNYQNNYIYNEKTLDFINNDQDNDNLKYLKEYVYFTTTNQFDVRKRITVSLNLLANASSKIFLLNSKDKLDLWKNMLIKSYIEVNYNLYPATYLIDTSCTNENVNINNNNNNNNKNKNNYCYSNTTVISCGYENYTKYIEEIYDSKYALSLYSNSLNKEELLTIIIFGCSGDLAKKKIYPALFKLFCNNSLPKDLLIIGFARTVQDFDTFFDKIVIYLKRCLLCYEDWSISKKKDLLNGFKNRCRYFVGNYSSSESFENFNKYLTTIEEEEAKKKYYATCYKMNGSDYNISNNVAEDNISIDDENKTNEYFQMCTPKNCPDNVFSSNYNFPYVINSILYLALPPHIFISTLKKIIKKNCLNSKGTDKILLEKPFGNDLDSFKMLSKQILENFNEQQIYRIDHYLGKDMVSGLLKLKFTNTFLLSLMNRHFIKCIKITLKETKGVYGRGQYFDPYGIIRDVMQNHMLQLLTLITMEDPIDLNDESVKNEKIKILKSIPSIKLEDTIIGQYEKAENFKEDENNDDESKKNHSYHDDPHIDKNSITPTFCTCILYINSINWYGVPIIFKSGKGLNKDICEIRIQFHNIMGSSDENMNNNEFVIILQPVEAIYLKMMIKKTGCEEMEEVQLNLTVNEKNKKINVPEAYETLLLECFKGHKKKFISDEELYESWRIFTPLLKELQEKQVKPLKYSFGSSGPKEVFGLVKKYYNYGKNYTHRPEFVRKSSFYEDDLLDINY
Nature of the test: Inhibition of Plasmodium falciparum glucose-6-phosphate dehydrogenase after 45 mins by orthogonal assay. Put shortly: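 Direct NADPH read without coupling: PfGluPho (0.4 μg/mL enzyme solution) in 50 mM Tris pH 7.5, 0.005% Tween 20, 1 mg/mL BSA; substrate 40 μM G6P, 6 μM NADP+, 6.6 mM MgCl2.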

For test [3], the target named is T1, Glucose-6-phosphate 1-dehydrogenase. The test is described as follows: Inhibition of Plasmodium falciparum glucose-6-phosphate dehydrogenase after 2 hrs by resazurin/diaphorasecoupled assay. In general terms: Resazurin is reduced to fluorescent resorufin, in cell work by metabolically active cells.

Glucose-6-phosphate 1-dehydrogenase (Homo sapiens, UniProt P11413), sequence (P11413 whole entry): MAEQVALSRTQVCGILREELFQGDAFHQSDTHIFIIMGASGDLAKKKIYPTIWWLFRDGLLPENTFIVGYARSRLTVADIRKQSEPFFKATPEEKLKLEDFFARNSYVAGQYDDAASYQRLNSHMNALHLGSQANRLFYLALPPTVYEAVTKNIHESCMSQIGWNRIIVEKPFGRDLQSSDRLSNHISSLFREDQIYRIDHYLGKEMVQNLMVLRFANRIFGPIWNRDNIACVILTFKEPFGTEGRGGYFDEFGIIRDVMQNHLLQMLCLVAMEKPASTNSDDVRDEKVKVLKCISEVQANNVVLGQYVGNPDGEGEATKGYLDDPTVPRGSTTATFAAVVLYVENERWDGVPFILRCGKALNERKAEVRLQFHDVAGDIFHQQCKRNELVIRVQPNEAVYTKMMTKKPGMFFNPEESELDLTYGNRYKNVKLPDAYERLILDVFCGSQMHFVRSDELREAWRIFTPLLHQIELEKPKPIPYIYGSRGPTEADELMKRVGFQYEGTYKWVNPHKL

As for `CC(C)(C)OC(=O)N1CCCC1CNC(=O)c1ccc2c(c1)NC(=O)/C(=C/c1ccccc1F)S2` (centres undefined), the half-inhibitory concentration (IC50) in test [1] is > 80 µM; in test [2], 24.4 µM; in test [3] it was > 80 µM.
On to `CCN1CCCC1CNC(=O)c1ccc2c(c1)NC(=O)/C(=C/c1ccccc1OC)S2` (centres undefined), for which the half-inhibitory concentration (IC50) is > 80 µM in test [1], 11.3 µM in test [2] and 9.79 µM in test [3].
In the case of `Cc1cccc(/C=C2\Sc3ccc(C(=O)NCCN4CCCC4)cc3NC2=O)c1`, the half-inhibitory concentration (IC50) in test [1] is > 80 µM; in test [2], 8.8 µM; in test [3] it was 11.8 µM.
As for `CCN1CCCC1CNC(=O)c1ccc2c(c1)NC(=O)/C(=C/c1ccc(F)cc1)S2` (centres undefined), the IC50 in test [1] is > 80 µM; in test [2], 2.06 µM; in test [3] it was 1.41 µM.
The like results for `CN(C)c1ccccc1CNC(=O)c1ccc2c(c1)NC(=O)/C(=C/c1ccccc1F)S2` were, in that order, > 80 µM, 67.8 µM and > 80 µM.
For `CCN1CCCC1CNC(=O)c1ccc2c(c1)NC(=O)/C(=C/c1ccccc1)S2` (centres undefined), the IC50 in test [1] is > 80 µM.
For `CCN1CCCC1CNC(=O)c1ccc2c(c1)NC(=O)/C(=C/c1ccccc1Cl)S2` (centres undefined), the IC50 is > 80 µM in test [1], 3.3 µM in test [2] and 2.56 µM in test [3].
For the compound `CCN(CC)CCNC(=O)c1ccc2c(c1)NC(=O)/C(=C/c1ccc(OC)c(OC)c1)S2`, the IC50 in test [1] is > 80 µM; in test [2] it was 24.5 µM; in test [3] it was 60 µM.
For `CCN(CC)CCNC(=O)c1ccc2c(c1)NC(=O)/C(=C/c1cccc(C)c1)S2`, the IC50 in test [1] is > 80 µM.
As to `CCCN(CCC)CCNC(=O)c1ccc2c(c1)NC(=O)/C(=C/c1ccc(C)cc1)S2`, the IC50 in test [1] was > 80 µM; in test [2], 45.9 µM; in test [3] it was > 80 µM.
In the case of `CCN(CC)CCNC(=O)c1ccc2c(c1)NC(=O)/C(=C/c1ccccc1Cl)S2`, the figures for the IC50 in test [1], in test [2] and in test [3] were > 80 µM, 44.9 µM and 16.2 µM, respectively.
Take `CCN1CCCC1CNC(=O)c1ccc2c(c1)NC(=O)/C(=C/c1ccc(C)cc1)S2` (centres undefined): the 50% inhibitory concentration (IC50) in test [1] is > 80 µM.
`CCN1CCCC1CNC(=O)c1ccc2c(c1)NC(=O)/C(=C/c1ccccc1C)S2` (centres undefined): the IC50 in test [1] is > 80 µM; in test [2], 5.01 µM; in test [3], 5.93 µM.
The corresponding values for `CCN(CC)CCNC(=O)c1ccc2c(c1)NC(=O)/C(=C/c1ccccc1F)S2` (stereo in doubt; 22) are > 80 µM, 4.8 µM and 6.9 µM.
As to `CCN1CCCC1CNC(=O)c1ccc2c(c1)NC(=O)/C(=C/c1cccc(F)c1F)S2` (centres undefined), the 50% inhibitory concentration (IC50) in test [1] was > 80 µM.
Regarding `CCN1CCCC1CNC(=O)c1ccc2c(c1)NC(=O)C(Cc1ccccc1F)S2` (centres undefined), the IC50 in test [1] and in test [3] was > 80 µM throughout.
Consider `O=C1Nc2cc(C(=O)NCCN3CCCC3)ccc2S/C1=C\c1ccccc1F` (stereo in doubt; 29), for which the concentration for half-maximal inhibition (IC50) in test [1] is > 80 µM.
The same measure, in the same setting: next, `O=C1Nc2cc(C(=O)NCCCN3CCCC3)ccc2S/C1=C\c1cccc(Cl)c1`: > 80 µM; `CCCN1CCCC1CNC(=O)c1ccc2c(c1)NC(=O)/C(=C/c1ccccc1F)S2` (centres undefined): > 80 µM.
Same read-out and setting: next, `CCN1CCCC1CNC(=O)c1ccc2c(c1)NC(=O)/C(=C/c1c(F)cccc1F)S2` (centres undefined): > 80 µM.
With `CCN1CCCC1CNC(=O)c1ccc2c(c1)NC(=O)CS2` (centres undefined), the half-maximal inhibitory concentration (IC50) in test [3] was > 80 µM.
On to `CN(C)CCNC(=O)c1ccc2c(c1)NC(=O)/C(=C/c1ccccc1F)S2` (stereo in doubt; 16), for which the IC50 in test [1] is > 80 µM.
The same measure, in the same setting: next, `O=C1Nc2cc(C(=O)NCC3CCCN3)ccc2S/C1=C\c1ccccc1F` (centres undefined): > 80 µM.
Same read-out and setting: next, `CCN1CCCC1CNC(=O)c1ccc2c(c1)NC(=O)/C(=C/c1cccc(F)c1)S2` (centres undefined): > 80 µM; `CN(C)CCNC(=O)c1ccc2c(c1)NC(=O)/C(=C/c1ccccc1F)S2` (stereo in doubt; 17): > 80 µM.
For the compound `O=C1Nc2cc(C(=O)NCCN3CCCC3)ccc2S/C1=C\c1ccccc1F` (stereo in doubt; 28), in test [1], the half-maximal inhibitory concentration (IC50) was > 80 µM.

Broadly, the IC50 is the concentration needed to halve the response being measured. Low values mean greater potency in that assay, high ones weaker potency in that assay.
